Measured values of several laboratories.
Compare with care: the assays were run in different laboratories.
Target: Tyrosine-protein kinase ITK/TSK (ITK, Homo sapiens, UniProt Q08881)
One construct used (Q08881 1-620): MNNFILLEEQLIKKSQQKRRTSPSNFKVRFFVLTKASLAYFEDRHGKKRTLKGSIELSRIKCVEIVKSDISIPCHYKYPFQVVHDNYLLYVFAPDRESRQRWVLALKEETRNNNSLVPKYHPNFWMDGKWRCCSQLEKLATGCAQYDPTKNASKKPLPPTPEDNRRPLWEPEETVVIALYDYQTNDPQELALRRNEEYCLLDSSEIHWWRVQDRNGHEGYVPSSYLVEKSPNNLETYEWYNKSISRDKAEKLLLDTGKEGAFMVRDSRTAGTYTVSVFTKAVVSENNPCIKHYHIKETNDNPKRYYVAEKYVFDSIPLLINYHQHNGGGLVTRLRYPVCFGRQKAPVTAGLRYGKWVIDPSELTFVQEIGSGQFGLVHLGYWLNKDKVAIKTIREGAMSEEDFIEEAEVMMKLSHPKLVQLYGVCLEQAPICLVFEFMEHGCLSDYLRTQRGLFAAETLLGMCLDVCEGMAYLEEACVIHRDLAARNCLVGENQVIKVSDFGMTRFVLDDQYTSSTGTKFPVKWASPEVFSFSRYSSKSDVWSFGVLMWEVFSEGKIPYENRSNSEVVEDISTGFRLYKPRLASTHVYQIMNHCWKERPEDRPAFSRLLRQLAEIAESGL

SMILES	test	conditions	remaining binding [%]
Cn1nc(C(=O)NCc2ccc(C(=O)O)cc2)cc1-c1ccc2[nH]ccc2c1	cell-free assay, competition with immobilised ligand	0.1 µM	85
F[C@@H]1CCN(c2nccc(-c3cnn4ncccc34)n2)C1	binding	1 µM	100
O=C(c1ccc(Nc2ncc(Cl)c(-c3ccc(Cl)s3)n2)cc1)N1CCC(N2CCCC2)CC1	binding, competition with immobilised ligand	1 µM	29
N[C@H]1CCN(c2nccc(-c3cnn4ncccc34)n2)C1	binding	1 µM	100
C[C@H](c1ccnc(Nc2nc3ccc(-c4cc(N(C)C)ncn4)cc3[nH]2)c1)N1CCN(C(=O)CC(F)(F)F)CC1	cell-free assay, competition with immobilised ligand	0.1 µM	100
CNC(=O)[C@@H]1CC[C@@H](n2c(-c3ccc4cnccc4c3)nc3ccc(C(=O)NCc4cccc(C(N)=O)c4)cc32)C1	binding, competition with immobilised ligand	1 µM	99
O=C(NCCCN1CCOCC1)c1ccc(Nc2ncc(Cl)c(-c3ccc(Cl)s3)n2)cc1	binding, competition with immobilised ligand	1 µM	40
COc1cnc(Nc2cccc(S(N)(=O)=O)c2)nc1N1CCN(c2ccccc2)C(=O)C1	binding, competition with immobilised ligand	1 µM	100
Cc1c(NC(=O)c2cc(C(N)=O)nc3cc(F)ccc23)c(C(F)(F)F)nn1Cc1ccc(C#N)cc1	cell-free assay, competition with immobilised ligand	1 µM	78
O=C(c1ccc(Nc2nccc(-c3cc4ccccc4s3)n2)cc1)N1CCC(N2CCCC2)CC1	binding, competition with immobilised ligand	1 µM	96
CN(C)c1ncc(F)c(-c2cnn3ncccc23)n1	binding	1 µM	100
Nc1ncc2c(n1)-c1c([nH]c3ccc(C#CC4CC4)cc13)CCCC2	binding, competition with immobilised ligand	1 µM	92
O=C(NCC1CCOCC1)c1n[nH]cc1NC(=O)c1c(F)cccc1F	binding, competition with immobilised ligand	1 µM	100
CC(=O)C1=C(C)N(c2cccc(C(F)(F)F)c2)C(=O)N[C@@H]1c1ccc(C#N)nc1	cell-free assay, competition with immobilised ligand	1 µM	90.4
CC1CCCN1c1nccc(-c2cnn3ncccc23)n1 (centres unmarked)	binding	1 µM	100
FC(F)(F)Oc1cccc(-c2cnc3ccc(-c4ccncc4)nn23)c1	cell-free assay, competition with immobilised ligand	5 µM	84
COc1ccc2c(c1)O[C@H](c1ccc(OC)c(OC)c1)C[C@@H]2NC(=O)C1(c2ccc3c(c2)OC(F)(F)O3)CC1	cell-free assay, competition with immobilised ligand	1 µM	100
Cc1cnn2ncc(-c3ccnc(N(C)C)n3)c2c1	binding	1 µM	100
CCC(=O)N[C@@H]1CC[C@H](C(=O)N(C)c2ccc(-c3nc4ccccc4o3)cc2)C1	cell-free assay, competition with immobilised ligand	1 µM	100
C[C@@H]1CCN(c2nccc(-c3cnn4ncccc34)n2)C1	binding	1 µM	91
